{
  "source": "paper PMC11815446",
  "about": "(Open Heart, 2025)",
  "key": {"[1]": {"assay": "Safety assessment, treatment emergent adverse events", "type": "in vivo, human", "details": "A n=40, B n=39", "procedure,_shortened": "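Healthy Indian adults (18–45 y, BMI 18.50–29.90 kg/m²) were CYP2C19-genotyped at two laboratories as *1/*1 or *2/*2. Randomised two-period crossover: loading dose day 1, then once-daily maintenance doses days 2–6, with a washout of at least 14 days. The investigator recorded adverse events throughout the study, along with PT/PTT, vital signs, ECGs, haematology, blood chemistry, urinalysis and physical examinations.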"}, "[2]": {"details": "two-step process in the liver; ref 8 9; cited from earlier work"}, "[3]": {"system": "ADP-induced platelet aggregation", "assay": "ADP-induced platelet aggregation in whole blood, impedance aggregometry", "type": "in vivo, human", "details": "for mean %inhibition of platelet aggregation: all subjects"}, "[4]": {"system": "CYP2C19", "details": "ref 8 9; cited from earlier work"}},
  "note": "Counter-ions that a name gives are not always drawn.",
  "data": [
    {"smiles": "COC(=O)[C@H](c1ccccc1Cl)N1CCc2sccc2C1", "note": "[Clopidogrel, Hydrogen sulfate;hydron;methyl (2S)-2-(2-chlorophenyl)-2-(6,7-dihydro-4H-thieno[3,2-c]pyridin-5-yl)acetate]", "values": [
      {"measurement": "Treatment emergent adverse events: Anxiety", "setting": "[1]", "result": "00.0 (00.0) n (%) E"},
      {"measurement": "Treatment emergent adverse events: Cough", "setting": "[1]", "result": "00.0 (00.0) n (%) E"},
      {"measurement": "Treatment emergent adverse events: Psychiatric disorders", "setting": "[1]", "result": "00.0 (00.0) n (%) E"},
      {"measurement": "Treatment emergent adverse events: Respiratory, thoracic and mediastinal disorders", "setting": "[1]", "result": "00.0 (00.0) n (%) E"},
      {"measurement": "share of the drug converted to the active metabolite H4", "setting": "[2]", "result": 15, "unit": "%"},
      {"measurement": "mean %inhibition of platelet aggregation", "setting": "[3]; 6 hours postdose (loading dose: AT-10 40 mg, clopidogrel 300 mg)", "result": 18.53, "unit": "%"},
      {"measurement": "mean %inhibition of platelet aggregation", "setting": "[3]; 6 hours postdose on day 6 (maintenance dose: AT-10 10 mg, clopidogrel 75 mg)", "result": 51.19, "unit": "%"},
      {"measurement": "time at which inhibition of ADP-induced platelet aggregation reaches the peak", "setting": "[3]; postdose", "result": "around 6 hours"},
      {"measurement": "contribution of CYP2C19 to the first metabolic step (Step 1)", "setting": "[4]", "result": 45, "unit": "%"}
    ]}
  ]
}
